Assay results taken from ChEMBL document CHEMBL1132616, “6-Substituted benzopyrans as potassium channel activators: synthesis, vasodilator properties, and multivariate analysis” (1999).

What was measured:
Rattus norvegicus [1] = species on record: Rattus norvegicus; test: Relaxant potency in rat trachea.; type: functional
Method in brief: (§1)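 Aortic rings (5 mm wide) were denuded of endothelium, confirmed by the absence of a dilator response to 1 mmol/L acetylcholine. Tracheal strips were cut through the ring opposite the muscle layer. Tissues were mounted in 7-mL baths for isometric force recording. Once contraction was stable, cumulative concentration–effect curves were run. Compounds came from 10^-2 M DMSO stocks diluted in water, with final bath DMSO at most 2%.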

Rattus norvegicus [2] = species on record: Rattus norvegicus; test: Relaxant potency in rat aorta.; type: functional; method in brief: as §1

| SMILES | Log 1/C (Rattus norvegicus [1]) | Log 1/C (Rattus norvegicus [2]) |
| --- | --- | --- |
| CC1(C)C=C(n2ccccc2=O)c2cc(C(=O)c3cccs3)ccc2O1 | 5.84 | 6.4 |
| CC1(C)C=C(n2ccccc2=O)c2cc(OC(=O)Nc3ccc(F)cc3)ccc2O1 | 4.37 | 5.3 |
| CC1(C)C=C(n2ccccc2=O)c2cc(O)ccc2O1 | 5.31 | 5.44 |
| Cc1ccc(C)n1-c1ccc2c(c1)C(n1ccccc1=O)=CC(C)(C)O2 | 6.78 | 7.27 |
| CC1(C)C=C(n2ccccc2=O)c2cc(OC(=O)Nc3ccccc3C(F)(F)F)ccc2O1 | 5.19 | 5.58 |
| CC1(C)C=C(n2ccccc2=O)c2cc(C(=O)c3ccco3)ccc2O1 | 5.92 | 6.49 |
| CC1(C)C=C(n2ccccc2=O)c2cc(OCC(=O)c3ccccc3)ccc2O1 | 4.69 | 5.05 |
| CC1(C)C=C(n2ccccc2=O)c2cc(C(=O)c3ccccc3F)ccc2O1 | 6.34 | 7.08 |
| CC1(C)C=C(n2ccccc2=O)c2cc(OC(=O)Nc3ccc(C(F)(F)F)cc3)ccc2O1 | 4.54 | 5.1 |
| CC1(C)C=C(n2ccccc2=O)c2cc(C(=O)c3ccc(O)cc3)ccc2O1 | 5.87 | 6.65 |
| CC1(C)C=C(n2ccccc2=O)c2cc(OC(=O)Nc3ccccc3F)ccc2O1 | 4.22 | 5.38 |
| CC1(C)C=C(n2ccccc2=O)c2cc(OC(=O)Nc3ccccc3)ccc2O1 | 4.89 | 5.3 |
| CC1(C)C=C(n2ccccc2=O)c2cc(Br)ccc2O1 | 7.53 | 7.84 |
| CC1(C)C=C(n2ccccc2=O)c2ccccc2O1 | 5.05 | 5.43 |
| CC1(C)C=C(n2ccccc2=O)c2cc(C(=N)NO)ccc2O1 | 5.51 | 5.99 |
| CC1(C)C=C(n2ccccc2=O)c2cc(C=C(C#N)C#N)ccc2O1 | 6.3 | 6.95 |
| CC1(C)C=C(n2ccccc2=O)c2cc(C(F)(F)F)ccc2O1 | 7.37 | 7.61 |

| SMILES | Log 1/C (Rattus norvegicus [1]) | Log 1/C (Rattus norvegicus [2]) |
| --- | --- | --- |
| COc1ccc(C(=O)c2ccc3c(c2)C(n2ccccc2=O)=CC(C)(C)O3)cc1 | 5.72 | 6.15 |
| CC1(C)C=C(n2ccccc2=O)c2cc(C(=O)c3ccccc3)ccc2O1 | 6.21 | 6.61 |
| CC1(C)C=C(n2ccccc2=O)c2cc(OCC(=O)c3ccc(F)cc3)ccc2O1 | 4.77 | 4.63 |
| CC1(C)C=C(n2ccccc2=O)c2cc(C(=O)c3c(F)cccc3F)ccc2O1 | 5.99 | 6.97 |
| COc1ccc2c(c1)C(n1ccccc1=O)=CC(C)(C)O2 | 5.99 | 6.55 |
| CC1(C)C=C(n2ccccc2=O)c2cc(C=O)ccc2O1 | 6.14 | 6.91 |
| CC1(C)C=C(n2ccccc2=O)c2cc(C#N)ccc2O1 [BIMAKALIM] | 7.1 | 7.67 |
| CC1(C)C=C(n2ccccc2=O)c2cc(C(=N)S)ccc2O1 | 5.96 | 6.21 |
| CC(=O)c1ccc2c(c1)C(n1ccccc1=O)=CC(C)(C)O2 | 6.65 | 7.37 |
| CC1(C)C=C(n2ccccc2=O)c2cc(OS(=O)(=O)F)ccc2O1 | 7.22 | 7.95 |
| CC1(C)C=C(n2ccccc2=O)c2cc(C(=O)c3ccccc3C(F)(F)F)ccc2O1 | 5.78 | 6.76 |
| Cc1ccccc1C(=O)c1ccc2c(c1)C(n1ccccc1=O)=CC(C)(C)O2 | 6.25 | 6.83 |
| CC1(C)C=C(n2ccccc2=O)c2cc(-c3ccncc3)ccc2O1 | 6.32 | 6.68 |
| CC1(C)C=C(n2ccccc2=O)c2cc(C(=O)c3ccccc3[N+](=O)[O-])ccc2O1 | 5.64 | 6.17 |
| CC(=O)Oc1ccc2c(c1)C(n1ccccc1=O)=CC(C)(C)O2 | 4.97 | 5.6 |
| CC1(C)C=C(n2ccccc2=O)c2cc(C(=O)c3ccc([N+](=O)[O-])cc3)ccc2O1 | 6.09 | 6.2 |
| CCC(=O)c1ccc2c(c1)C(n1ccccc1=O)=CC(C)(C)O2 | 5.85 | 6.63 |
